The source made the active and inactive calls. The rule behind the calls is not given here.
Key:
[1] = system: HEK293; experiment: Inhibition of Wnt3A-stimulated Wnt/beta-catenin pathway in HEK293 cells transfected with p8xTOPFlash, Renilla luciferase plasmid pRL-TK and pLKO.1 assessed as residual activity at 10 uM after 8 hrs by Dual topflash luciferase reporter gene assay relative to control; type: cell-based; settings: Homo sapiens
Summary of the method: (§1)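 HEK293 cells stably carrying a TOPFlash luciferase reporter and a Renilla luciferase control were stimulated with Wnt3A-conditioned medium and given DMSO or compound (0.04–10 μM) for 8 h. Wnt3A plus DMSO was set as 100%. IC50 was fit from mean ± SEM, n 3. Percent inhibition at the two highest concentrations was given when no full curve was obtained.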

[2] = target: Frizzled-1 (Homo sapiens) (UniProt Q9UP38); experiment: Induction of GFP-tagged Fzd1 (unknown origin) internalization expressed in human U2OS cells at 12.5 after 6 hrs by confocal microscopic method relative to control; type: cell-based
Sequence of Frizzled-1 (Homo sapiens) (Q9UP38 70-647 limits assumed): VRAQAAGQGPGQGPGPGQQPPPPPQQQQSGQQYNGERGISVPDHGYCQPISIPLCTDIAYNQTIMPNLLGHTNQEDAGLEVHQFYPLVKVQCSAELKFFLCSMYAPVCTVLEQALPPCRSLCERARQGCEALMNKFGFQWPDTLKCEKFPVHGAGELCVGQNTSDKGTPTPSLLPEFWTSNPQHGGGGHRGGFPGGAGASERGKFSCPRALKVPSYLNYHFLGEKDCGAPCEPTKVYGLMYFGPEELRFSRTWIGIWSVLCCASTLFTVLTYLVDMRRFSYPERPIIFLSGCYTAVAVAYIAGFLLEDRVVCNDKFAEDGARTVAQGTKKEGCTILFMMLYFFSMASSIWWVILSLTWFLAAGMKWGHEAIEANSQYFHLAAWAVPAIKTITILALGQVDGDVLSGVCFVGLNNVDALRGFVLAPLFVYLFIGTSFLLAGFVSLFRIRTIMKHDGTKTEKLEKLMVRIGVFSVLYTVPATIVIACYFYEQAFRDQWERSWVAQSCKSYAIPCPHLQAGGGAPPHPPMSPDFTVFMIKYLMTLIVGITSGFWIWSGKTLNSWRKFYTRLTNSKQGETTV
Summary of the method: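 U2OS cells stably expressing Frizzled1-GFP were exposed to compound for 6 h, fixed and imaged by confocal microscopy. Punctate was scored visually against DMSO control: similar to control = 0, trace = 1, moderate = 3, strong = 5.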

[3] = system: HEK293; experiment: Inhibition of Wnt3A-stimulated Wnt/beta-catenin pathway in HEK293 cells transfected with p8xTOPFlash, Renilla luciferase plasmid pRL-TK and pLKO.1 at 5 uM after 8 hrs by Dual topflash luciferase reporter gene assay relative to control; type: cell-based; settings: Homo sapiens; summary of the method: as §1
[4] = system: HEK293; experiment: Inhibition of Wnt3A-stimulated Wnt/beta-catenin pathway in HEK293 cells transfected with p8xTOPFlash, Renilla luciferase plasmid pRL-TK and pLKO.1 at 10 uM after 8 hrs by Dual topflash luciferase reporter gene assay relative to control; type: cell-based; settings: Homo sapiens; summary of the method: as §1
[5] = species: Homo sapiens; experiment: Inhibition of Wnt/beta-catenin signaling pathway in human HCT116 cells cytosol lysate harboring beta-catenin mutation assessed as reduction in beta-catenin protein expression at 5 uM after 18 hrs by Western blot analysis relative to control; type: subcellular
Summary of the method: (§2)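 Cells were treated with 5 μM compound in DMSO, or DMSO alone, for 18 h. Cytosolic fraction and whole-cell lysate were immunoblotted for target proteins with β-actin as loading control. Band levels were normalized to β-actin and expressed as percent of the DMSO-treated control.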

[6] = species: Homo sapiens; experiment: Inhibition of Wnt/beta-catenin signaling pathway in human HCT116 cells cytosol lysate harboring beta-catenin mutation assessed as reduction in Axin2 protein expression at 5 uM after 18 hrs by Western blot analysis relative to control; type: subcellular; summary of the method: as §2
[7] = species: Homo sapiens; experiment: Inhibition of Wnt/beta-catenin signaling pathway in human HCT116 whole cell lysate harboring beta-catenin mutation assessed as reduction in cyclin D1 protein expression at 5 uM after 18 hrs by Western blot analysis relative to control; type: subcellular; summary of the method: as §2
[8] = system: SW480; experiment: Inhibition of Wnt/beta-catenin signaling pathway in human SW480 cells cytosol lysate harboring APC mutation assessed as reduction in Axin2 protein expression at 5 uM after 18 hrs by Western blot analysis relative to control; type: subcellular; summary of the method: as §2
[9] = system: SW480; experiment: Inhibition of Wnt/beta-catenin signaling pathway in human SW480 whole cell lysate harboring APC mutation assessed as reduction in c-Myc protein expression at 5 uM after 18 hrs by Western blot analysis relative to control; type: subcellular; summary of the method: as §2
[10] = system: SW480; experiment: Inhibition of Wnt/beta-catenin signaling pathway in human SW480 cells cytosol lysate harboring APC mutation assessed as reduction in beta-catenin protein expression at 5 uM after 18 hrs by Western blot analysis relative to control; type: subcellular; summary of the method: as §2
[11] = system: SW480; experiment: Inhibition of Wnt/beta-catenin signaling pathway in human SW480 whole cell lysate harboring APC mutation assessed as reduction in cyclin D1 protein expression at 5 uM after 18 hrs by Western blot analysis relative to control; type: subcellular; summary of the method: as §2
[12] = species: Homo sapiens; experiment: Inhibition of Wnt/beta-catenin signaling pathway in human HCT116 whole cell lysate harboring beta-catenin mutation assessed as reduction in c-Myc protein expression at 5 uM after 18 hrs by Western blot analysis relative to control; type: subcellular; summary of the method: as §2
[13] = Inhibition of Wnt3A-stimulated Wnt/beta-catenin pathway in HEK293 cells transfected with p8xTOPFlash, Renilla luciferase plasmid pRL-TK and pLKO.1 after 8 hrs by Dual topflash luciferase reporter gene assay; type: cell-based; settings: Homo sapiens, HEK293, 8 h; summary of the method: as §1
[14] = species: Homo sapiens; experiment: Inhibition of Wnt/beta-catenin signaling pathway in human HCT116 whole cell lysate harboring beta-catenin mutation assessed as reduction in survivin protein expression at 5 uM after 18 hrs by Western blot analysis relative to control; type: subcellular; summary of the method: as §2
[15] = system: SW480; experiment: Inhibition of Wnt/beta-catenin signaling pathway in human SW480 whole cell lysate harboring APC mutation assessed as reduction in survivin protein expression at 5 uM after 18 hrs by Western blot analysis relative to control; type: subcellular; summary of the method: as §2
[16] = species: Homo sapiens; experiment: Inhibition of Wnt/beta-catenin signaling pathway in human HCT116 whole cell lysate harboring beta-catenin mutation assessed as reduction in c-Myc protein expression at 5 to 10 uM after 18 hrs by Western blot analysis; type: subcellular
[17] = species: Homo sapiens; experiment: Inhibition of Wnt/beta-catenin signaling pathway in human HCT116 whole cell lysate harboring beta-catenin mutation assessed as reduction in survivin protein expression at 5 to 10 uM after 18 hrs by Western blot analysis; type: subcellular
[18] = species: Homo sapiens; experiment: Inhibition of Wnt/beta-catenin signaling pathway in human HCT116 cells cytosol lysate harboring beta-catenin mutation assessed as reduction in beta-catenin protein expression at 5 to 10 uM after 18 hrs by Western blot analysis; type: subcellular
[19] = species: Homo sapiens; experiment: Inhibition of Wnt/beta-catenin signaling pathway in human HCT116 cells cytosol lysate harboring beta-catenin mutation assessed as reduction in Axin2 protein expression at 5 to 10 uM after 18 hrs by Western blot analysis; type: subcellular
[20] = species: Homo sapiens; experiment: Inhibition of Wnt/beta-catenin signaling pathway in human HCT116 whole cell lysate harboring beta-catenin mutation assessed as reduction in survivin protein expression at 5 to 10 uM after 18 hrs by Western blot analysis

Row | SMILES | Activity [1] | score [2] | inhibition [3] | inhibition [4] | inhibition [5] | inhibition [6] | inhibition [7] | inhibition [8] | inhibition [9] | inhibition [10] | inhibition [11] | inhibition [12] | IC50 [13] | inhibition [14] | inhibition [15] | inhibition [16] | inhibition [17] | inhibition [18] | inhibition [19] | inhibition [20]
1 | O=C(NC(=O)c1cc(Cl)ccc1O)c1ccc([N+](=O)[O-])cc1 | 153% | 0 |  |  |  |  |  |  |  |  |  |  |  |  |  |  |  |  |  | 
2 | COc1ccc(-c2nnc(-c3cc(Cl)ccc3O)[nH]2)cc1 |  | 0 | 14% | 60% |  |  |  |  |  |  |  |  |  |  |  |  |  |  |  | 
3 | O=[N+]([O-])c1ccc(-c2nnc(-c3cc(Cl)ccc3O)[nH]2)cc1 |  | 4 |  |  | 59% | 75% | 20% | 44% | 2% | 67% | 70% | 2% | 1.41 µM | 38% | 38% |  |  |  |  | 
4 | Oc1ccc(Cl)cc1-c1nnc(-c2ccc(F)cc2)[nH]1 |  | 1 |  |  |  |  |  |  |  |  |  |  | 1.91 µM |  |  |  |  |  |  | 
5 | O=[N+]([O-])c1ccc(-c2nnc(-c3cc(Cl)ccc3O)[nH]2)c(Cl)c1 |  | 5 |  |  | 34% | 68% | 22% | 47% | 4% | 69% | 57% | 3% | 1.84 µM | 38% | 43% |  |  |  |  | 
6 | Oc1ccc(Cl)cc1-c1nnc(-c2ccccc2)[nH]1 |  | 0 |  |  |  |  |  |  |  |  |  |  | 4.02 µM |  |  | Active | Active | Active | Active | Active
7 | Oc1ccc(Cl)cc1-c1nnc(-c2ccc(C(F)(F)F)cc2)[nH]1 |  | 2 |  |  | 6% | 68% | 17% | 58% | 2% | 72% | 76% | 3% | 2.88 µM | 44% | 56% |  |  |  |  | 
8 | O=C(NCc1ccc([N+](=O)[O-])cc1)c1cc(Cl)ccc1O |  | 0 | 3% | 43% |  |  |  |  |  |  |  |  |  |  |  |  |  |  |  | 
9 | O=C(Nc1ccc([N+](=O)[O-])cc1Cl)c1cc(Cl)ccc1O [NICLOSAMIDE] |  | 5 |  |  | 46% | 35% | 28% | 29% | 3% | 74% | 45% | 1% | 0.34 µM | 44% | 41% |  |  |  |  | 

— ChEMBL document CHEMBL4371061, “Identification of novel triazole inhibitors of Wnt/β-catenin signaling based on the Niclosamide chemotype” (Bioorg Med Chem Lett, 2019)
